Results as given in ChEMBL document CHEMBL3612017, “Rigidified A3 Adenosine Receptor Agonists: 1-Deazaadenine Modification Maintains High in Vivo Efficacy” (ACS Med Chem Lett, 2015).

What was measured:
Mus musculus [1] = assay: Analgesic activity in mouse chronic constriction injury model of neuropathic pain assessed as protection of ipsilateral hind paw mechanoallodynia of sciatic nerve at 0.3 to 30 umol/kg administered through oral gavage at point of peak pain on day 7 measured at 3 hrs; assay type: functional
How it was run: (§1)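 Mice had sciatic nerve chronic constriction injury. Compound was given by oral gavage on day 7, at peak pain. Mechanoallodynia was scored on the ipsilateral and contralateral hind paws at the 1 h and 3 h time points, as % protection. n = 4 per group, some n = 3.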

Mus musculus [2] = assay: Analgesic activity in mouse chronic constriction injury model of neuropathic pain assessed as protection of ipsilateral hind paw mechanoallodynia of sciatic nerve at 0.3 to 30 umol/kg administered through oral gavage at point of peak pain on day 7 relative to control measured at 1 hr; assay type: functional; how it was run: as §1
Mus musculus [3] = assay: Analgesic activity in mouse chronic constriction injury model of neuropathic pain assessed as time of peak protection at 0.3 to 30 umol/kg administered through oral gavage at point of peak pain on day 7; assay type: functional; how it was run: as §1
Adenosine receptor A3 [4] = target: T1, Adenosine receptor A3 (Canis lupus familiaris, UniProt Q28309); assay: Binding affinity to canine adenosine A3 receptor expressed in HEK293 cell membranes
T1 sequence (Q28309 whole entry): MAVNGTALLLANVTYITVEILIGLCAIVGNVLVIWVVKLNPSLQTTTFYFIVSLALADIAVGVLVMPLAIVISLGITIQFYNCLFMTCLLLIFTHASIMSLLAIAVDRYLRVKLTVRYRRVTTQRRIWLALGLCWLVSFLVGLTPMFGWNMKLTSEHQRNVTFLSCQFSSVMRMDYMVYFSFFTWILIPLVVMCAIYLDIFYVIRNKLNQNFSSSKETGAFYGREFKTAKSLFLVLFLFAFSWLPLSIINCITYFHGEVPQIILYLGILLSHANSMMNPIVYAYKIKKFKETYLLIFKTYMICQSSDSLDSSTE
How it was run: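 Radioligand binding used membranes of HEK293 cells expressing the mouse or the canine A3 receptor. Affinities were given as Ki in nM, mean ± SEM, n = 3.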

Mus musculus [5] = assay: Analgesic activity in mouse chronic constriction injury model of neuropathic pain assessed as protection of ipsilateral hind paw mechanoallodynia of sciatic nerve at 0.3 to 30 umol/kg administered through oral gavage at point of peak pain on day 7; assay type: functional; details: 168 h; how it was run: as §1
Mus musculus [6] = assay: Effect on contralateral side hind paw in mouse chronic constriction injury model of neuropathic pain at 0.3 to 30 umol/kg administered through oral gavage at point of peak pain on day 7; assay type: ADME, organism-based; details: in vivo; how it was run: as §1
Adenosine receptor A1 = target: T2, Adenosine receptor A1 (Homo sapiens, UniProt P30542); assay: Displacement of [3H]N6-R-phenylisopropyladenosine from human adenosine A1 receptor expressed in CHO cell membranes
T2 sequence (P30542 whole entry): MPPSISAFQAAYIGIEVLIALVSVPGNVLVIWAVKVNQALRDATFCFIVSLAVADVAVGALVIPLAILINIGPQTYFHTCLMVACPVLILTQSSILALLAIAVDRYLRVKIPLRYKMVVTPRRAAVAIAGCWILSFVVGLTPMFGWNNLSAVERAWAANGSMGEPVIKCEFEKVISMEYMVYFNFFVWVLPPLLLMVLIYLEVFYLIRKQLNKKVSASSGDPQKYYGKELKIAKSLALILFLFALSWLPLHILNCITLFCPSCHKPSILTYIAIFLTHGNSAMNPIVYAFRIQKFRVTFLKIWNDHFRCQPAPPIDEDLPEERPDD
How it was run: (§2)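 Radioligand binding at the human receptor subtypes. Nonspecific binding was defined with adenosine 5′-N-ethyluronamide (10 μM). Ki values came from displacement curves, mean ± SEM, n = 3 unless noted. Single-point data were expressed as % inhibition of binding at 10 μM.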

[7] = Aqueous solubility of the compound; assay type: physicochemical; details: buffer
[8] = target: Adenosine receptor A2a (Homo sapiens) (UniProt P29274); assay: Displacement of [3H]2-[p-(2-carboxyethyl)phenyl-ethylamino]-5'-Nethylcarboxamidoadenosine from human adenosine A2A receptor expressed in HEK293 cell membranes at 10 uM; how it was run: as §2
Adenosine receptor A3 [9] = target: T3, Adenosine receptor A3 (Homo sapiens, UniProt P0DMS8); assay: Displacement of [125I]N6-(4-amino-3-iodobenzyl)adenosine-5'-N-methyluronamide from human adenosine A3 receptor expressed in CHO cell membranes
T3 sequence (P0DMS8 whole entry): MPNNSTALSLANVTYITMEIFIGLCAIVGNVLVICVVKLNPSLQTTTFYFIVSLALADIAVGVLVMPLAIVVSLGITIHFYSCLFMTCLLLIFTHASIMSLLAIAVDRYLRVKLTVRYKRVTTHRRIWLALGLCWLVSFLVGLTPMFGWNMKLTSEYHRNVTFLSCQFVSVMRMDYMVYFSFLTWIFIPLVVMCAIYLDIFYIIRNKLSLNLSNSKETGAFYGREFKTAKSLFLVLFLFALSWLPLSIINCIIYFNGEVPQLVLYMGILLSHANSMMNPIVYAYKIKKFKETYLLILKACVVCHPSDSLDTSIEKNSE

[10] = target: T4, Adenosine receptor A1 (Homo sapiens) (UniProt P30542); assay: Displacement of [3H]N6-R-phenylisopropyladenosine from human adenosine A1 receptor expressed in CHO cell membranes at 10 uM; how it was run: as §2
T4 sequence (whole entry): T2 sequence (P30542 whole entry)

[11] = target: T5, Adenosine receptor A2b (Homo sapiens) (UniProt P29275); assay: Displacement of [3H]MRS1754 from human adenosine A2B receptor expressed in HEK293 cell membranes at 10 uM
T5 sequence (whole entry): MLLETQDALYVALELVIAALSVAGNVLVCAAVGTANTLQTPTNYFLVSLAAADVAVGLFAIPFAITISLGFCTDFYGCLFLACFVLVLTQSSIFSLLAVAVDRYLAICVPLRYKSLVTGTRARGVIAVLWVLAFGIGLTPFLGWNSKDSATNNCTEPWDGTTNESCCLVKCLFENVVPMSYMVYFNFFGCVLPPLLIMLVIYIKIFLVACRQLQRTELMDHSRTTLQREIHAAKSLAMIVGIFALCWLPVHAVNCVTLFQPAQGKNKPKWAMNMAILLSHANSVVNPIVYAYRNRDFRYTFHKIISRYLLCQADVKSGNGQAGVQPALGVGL

Adenosine receptor A3 [12] = target: T6, Adenosine receptor A3 (Mus musculus, UniProt Q61618); assay: Binding affinity to mouse adenosine A3 receptor expressed in HEK293 cell membranes
T6 sequence (Q61618 whole entry): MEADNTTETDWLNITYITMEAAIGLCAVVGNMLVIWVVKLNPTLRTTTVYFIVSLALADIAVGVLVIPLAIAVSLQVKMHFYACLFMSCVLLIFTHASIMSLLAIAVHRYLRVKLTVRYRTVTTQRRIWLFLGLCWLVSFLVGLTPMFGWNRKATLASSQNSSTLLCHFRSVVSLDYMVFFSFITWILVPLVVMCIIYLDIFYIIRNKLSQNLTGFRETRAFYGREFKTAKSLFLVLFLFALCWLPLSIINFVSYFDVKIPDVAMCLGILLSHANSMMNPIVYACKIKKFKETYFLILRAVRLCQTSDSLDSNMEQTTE
How it was run: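 Radioligand binding used membranes of HEK293 cells expressing the mouse or the canine A3 receptor.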

[13] = target: 5-hydroxytryptamine receptor 2B (Homo sapiens, UniProt P41595); assay: Binding affinity to 5HT2B receptor (unknown origin)
Sequence of 5-hydroxytryptamine receptor 2B (P41595 whole entry): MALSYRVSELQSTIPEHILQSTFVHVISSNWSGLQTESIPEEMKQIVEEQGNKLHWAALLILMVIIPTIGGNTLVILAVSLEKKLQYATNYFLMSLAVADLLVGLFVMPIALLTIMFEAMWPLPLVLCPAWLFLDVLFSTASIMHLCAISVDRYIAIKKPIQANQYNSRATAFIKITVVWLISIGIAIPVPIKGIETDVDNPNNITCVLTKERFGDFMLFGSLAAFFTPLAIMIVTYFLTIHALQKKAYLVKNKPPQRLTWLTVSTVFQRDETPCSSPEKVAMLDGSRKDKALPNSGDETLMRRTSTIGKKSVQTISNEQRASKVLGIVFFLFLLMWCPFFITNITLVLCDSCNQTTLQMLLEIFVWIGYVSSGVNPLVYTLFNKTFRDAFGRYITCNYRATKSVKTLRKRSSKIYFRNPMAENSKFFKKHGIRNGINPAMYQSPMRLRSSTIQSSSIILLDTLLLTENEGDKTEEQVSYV

Sequence of Adenosine receptor A2a (Homo sapiens) (P29274 whole entry): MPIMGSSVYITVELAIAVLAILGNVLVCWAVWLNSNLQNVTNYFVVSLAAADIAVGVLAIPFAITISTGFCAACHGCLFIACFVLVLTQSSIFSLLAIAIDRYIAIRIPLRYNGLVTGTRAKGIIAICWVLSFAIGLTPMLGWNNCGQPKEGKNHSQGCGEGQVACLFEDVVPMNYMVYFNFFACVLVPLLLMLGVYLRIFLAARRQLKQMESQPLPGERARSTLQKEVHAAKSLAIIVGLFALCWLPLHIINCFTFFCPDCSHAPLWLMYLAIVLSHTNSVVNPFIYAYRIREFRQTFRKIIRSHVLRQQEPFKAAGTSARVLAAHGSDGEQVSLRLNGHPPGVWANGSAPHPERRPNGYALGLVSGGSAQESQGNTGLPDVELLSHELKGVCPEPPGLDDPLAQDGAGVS

Row | Compound | Activity (Mus musculus [1]) [%] | Emax (Mus musculus [2]) [%] | Time (Mus musculus [3]) [h] | Ki (Adenosine receptor A3 [4]) [nM] | ED50 (Mus musculus [5]) [µmol/kg] | Activity (Mus musculus [6]) | Ki (Adenosine receptor A1) [nM] | solubility [7] | inhibition [8] [%] | Ki (Adenosine receptor A3 [9]) [nM] | inhibition [10] [%] | inhibition [11] [%] | Ki (Adenosine receptor A3 [12]) [nM] | Ki [13] | Ki (Adenosine receptor A3 [4]; read-out: Ki) [nM]
1 | CNC(=O)[C@@]12C[C@@H]1[C@@H](n1cnc3c(NC)nc(C#Cc4ccc(Cl)s4)nc31)[C@H](O)[C@@H]2O | 46 | 93 | 1 | 8.5 | 0.73 | Non-toxic |  |  |  |  |  |  |  |  | 
2 | CNC(=O)[C@@]12C[C@@H]1[C@@H](n1cnc3c(NCC4CCC4)nc(-n4cc(-c5ccc(Cl)s5)nn4)nc31)[C@H](O)[C@@H]2O |  |  |  |  |  |  | 710 | Insoluble | 42 | 21 |  |  |  |  | 
3 | CNC(=O)[C@@]12C[C@@H]1[C@@H](n1cnc3c(NC(C)C)nc(C#Cc4ccc(Cl)s4)nc31)[C@H](O)[C@@H]2O | 39 | 88 | 1 |  |  | Non-toxic |  |  | 17 | 2.9 | 26 |  |  |  | 
4 | CNC(=O)[C@@]12C[C@@H]1[C@@H](n1cnc3c(NCC4CC4)nc(C#Cc4ccc(Cl)s4)nc31)[C@H](O)[C@@H]2O | 85 | 94 | 1 |  |  | Non-toxic |  |  | 3 | 7.9 | 24 |  |  |  | 
5 | CCCNc1cc(-n2cc(-c3ccc(Cl)s3)nn2)nc2c1ncn2[C@H]1[C@H](O)[C@H](O)[C@]2(C(=O)NC)C[C@H]12 |  |  |  |  |  |  |  |  | 4 | 110 | 44 |  |  |  | 
6 | CCCNc1nc(C#Cc2ccc(Cl)s2)nc2c1ncn2[C@H]1[C@H](O)[C@H](O)[C@]2(C(=O)NC)C[C@H]12 | 93 | 95 | 1 |  |  | Non-toxic |  |  | 34 | 1.1 | 22 | 34 | 6.8 | Not Active | 5.8
7 | CNC(=O)[C@@]12C[C@@H]1[C@@H](n1cnc3c(NC4CCC4)nc(C#Cc4ccc(Cl)s4)nc31)[C@H](O)[C@@H]2O | 95 | 97 | 1 |  |  | Non-toxic |  |  | 34 | 4.5 | 39 |  |  |  | 
8 | CNC(=O)[C@@]12C[C@@H]1[C@@H](n1cnc3c(NCC4CC4)nc(-n4cc(-c5ccc(Cl)s5)nn4)nc31)[C@H](O)[C@@H]2O |  |  |  |  |  |  | 1350 |  | 44 | 9.4 |  |  |  |  | 
9 | CNC(=O)[C@@]12C[C@@H]1[C@@H](n1cnc3c(NC4CC4)cc(C#Cc4ccc(Cl)s4)nc31)[C@H](O)[C@@H]2O |  |  |  |  |  |  |  |  | 11 | 10 | 26 |  |  |  | 
10 | CCCNc1cc(C#Cc2ccc(Cl)s2)nc2c1ncn2[C@H]1[C@H](O)[C@H](O)[C@]2(C(=O)NC)C[C@H]12 |  |  |  |  |  |  | 2440 |  | 11 | 38 |  |  |  |  | 
11 | CNC(=O)[C@@]12C[C@@H]1[C@@H](n1cnc3c(NC4CC4)nc(C#Cc4ccc(Cl)s4)nc31)[C@H](O)[C@@H]2O | 36 | 76 | 1 |  |  | Non-toxic |  |  | 44 | 1 | 47 |  |  |  | 
12 | CNC(=O)[C@@]12C[C@@H]1[C@@H](n1cnc3c(NCC4CCC4)nc(C#Cc4ccc(Cl)s4)nc31)[C@H](O)[C@@H]2O | 90 | 98 | 1 |  |  | Non-toxic |  |  | 5 | 15 | 34 |  |  |  | 
13 | CCNc1nc(C#Cc2ccc(Cl)s2)nc2c1ncn2[C@H]1[C@H](O)[C@H](O)[C@]2(C(=O)NC)C[C@H]12 | 87 | 98 | 1 |  | 0.9 | Non-toxic |  |  | 12 | 3.8 | 28 |  | 27 |  | 1.5
14 | CNC(=O)[C@@]12C[C@@H]1[C@@H](n1cnc3c(NC)cc(C#Cc4ccc(Cl)s4)nc31)[C@H](O)[C@@H]2O | 80 | 91 | 1 |  |  | Non-toxic |  |  | 8 | 3 | 15 |  | 31 |  | 75
15 | CCCCNc1nc(C#Cc2ccc(Cl)s2)nc2c1ncn2[C@H]1[C@H](O)[C@H](O)[C@]2(C(=O)NC)C[C@H]12 | 24 | 68 | 1 |  |  | Non-toxic |  |  | 0 | 2.9 | 6 |  |  |  | 
